Test results from ChEMBL document CHEMBL3864184, “Optimization of Highly Kinase Selective Bis-anilino Pyrimidine PAK1 Inhibitors” (ACS Med Chem Lett, 2016).
Activity calls are given as the source filed them. The rule behind the calls is not given here.

How the values were obtained:
[1] = Distribution coefficient, logD of the compound; type: physicochemical; settings: octanol/water
[2] = target: T1, 5-hydroxytryptamine receptor 2C (Homo sapiens) (UniProt P28335); test: Activity at 5HT2C receptor (unknown origin) at <1 uM
T1 sequence (whole entry): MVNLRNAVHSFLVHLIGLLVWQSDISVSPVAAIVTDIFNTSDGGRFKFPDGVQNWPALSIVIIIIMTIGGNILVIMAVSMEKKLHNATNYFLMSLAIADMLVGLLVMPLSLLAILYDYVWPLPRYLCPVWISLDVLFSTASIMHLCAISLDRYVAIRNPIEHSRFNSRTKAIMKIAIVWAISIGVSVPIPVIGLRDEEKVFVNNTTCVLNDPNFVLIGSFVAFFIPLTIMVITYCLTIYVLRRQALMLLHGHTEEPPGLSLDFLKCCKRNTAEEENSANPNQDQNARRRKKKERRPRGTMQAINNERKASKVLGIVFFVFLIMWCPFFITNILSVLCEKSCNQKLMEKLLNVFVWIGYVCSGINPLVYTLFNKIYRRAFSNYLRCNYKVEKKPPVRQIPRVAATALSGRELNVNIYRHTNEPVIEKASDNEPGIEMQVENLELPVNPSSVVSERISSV

[3] = target: T2, Muscarinic acetylcholine receptor M1 (Homo sapiens) (UniProt P11229); test: Activity at muscarinic acetylcholine receptor M1 (unknown origin) at <1 uM
T2 sequence (whole entry): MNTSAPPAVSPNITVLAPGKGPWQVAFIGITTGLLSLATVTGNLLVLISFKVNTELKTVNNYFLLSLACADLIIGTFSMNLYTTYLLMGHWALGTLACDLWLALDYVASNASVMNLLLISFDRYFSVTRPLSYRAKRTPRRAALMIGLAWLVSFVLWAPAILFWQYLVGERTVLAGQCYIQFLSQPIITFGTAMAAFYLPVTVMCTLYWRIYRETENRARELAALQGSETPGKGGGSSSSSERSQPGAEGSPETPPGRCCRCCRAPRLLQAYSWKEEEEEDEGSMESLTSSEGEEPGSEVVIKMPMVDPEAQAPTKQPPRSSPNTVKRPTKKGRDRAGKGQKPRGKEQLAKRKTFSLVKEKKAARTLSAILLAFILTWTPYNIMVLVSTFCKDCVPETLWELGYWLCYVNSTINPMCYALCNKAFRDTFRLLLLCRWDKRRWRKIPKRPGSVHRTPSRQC

[4] = target: PAK2 (serine/threonine-protein kinase PAK 2) (Homo sapiens, UniProt Q13177); test: Inhibition of N-terminal 6His-tagged recombinant human PAK2 (3-end residues) expressed in expressed in Escherichia coli at 100 nM
Sequence of PAK2 (serine/threonine-protein kinase PAK 2) (Q13177 whole entry): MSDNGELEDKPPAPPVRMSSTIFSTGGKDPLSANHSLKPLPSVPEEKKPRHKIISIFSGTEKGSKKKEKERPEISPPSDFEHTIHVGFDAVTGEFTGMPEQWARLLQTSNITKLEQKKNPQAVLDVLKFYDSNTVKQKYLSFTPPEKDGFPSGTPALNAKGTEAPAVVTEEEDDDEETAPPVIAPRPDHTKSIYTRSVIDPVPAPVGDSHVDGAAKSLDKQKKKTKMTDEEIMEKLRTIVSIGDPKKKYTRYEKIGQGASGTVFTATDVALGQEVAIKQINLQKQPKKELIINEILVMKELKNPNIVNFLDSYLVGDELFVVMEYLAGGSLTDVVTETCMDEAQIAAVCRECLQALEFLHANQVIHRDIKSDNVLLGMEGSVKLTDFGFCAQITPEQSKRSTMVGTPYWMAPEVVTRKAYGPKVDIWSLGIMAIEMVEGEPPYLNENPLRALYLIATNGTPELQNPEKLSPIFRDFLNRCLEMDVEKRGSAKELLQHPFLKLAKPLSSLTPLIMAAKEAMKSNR

[5] = target: T3, Tyrosine-protein kinase Lyn (Homo sapiens, UniProt P07948); test: Inhibition of N-terminal his6-tagged recombinant full-length human LYN expressed in baculovirus infected Sf21 cells at 100 nM
[6] = target: T4, Protein kinase C theta type (Homo sapiens, UniProt Q04759); test: Inhibition of human PKCtheta at 100 nM
Target sequence in this assay (Q04759 whole entry, looked up): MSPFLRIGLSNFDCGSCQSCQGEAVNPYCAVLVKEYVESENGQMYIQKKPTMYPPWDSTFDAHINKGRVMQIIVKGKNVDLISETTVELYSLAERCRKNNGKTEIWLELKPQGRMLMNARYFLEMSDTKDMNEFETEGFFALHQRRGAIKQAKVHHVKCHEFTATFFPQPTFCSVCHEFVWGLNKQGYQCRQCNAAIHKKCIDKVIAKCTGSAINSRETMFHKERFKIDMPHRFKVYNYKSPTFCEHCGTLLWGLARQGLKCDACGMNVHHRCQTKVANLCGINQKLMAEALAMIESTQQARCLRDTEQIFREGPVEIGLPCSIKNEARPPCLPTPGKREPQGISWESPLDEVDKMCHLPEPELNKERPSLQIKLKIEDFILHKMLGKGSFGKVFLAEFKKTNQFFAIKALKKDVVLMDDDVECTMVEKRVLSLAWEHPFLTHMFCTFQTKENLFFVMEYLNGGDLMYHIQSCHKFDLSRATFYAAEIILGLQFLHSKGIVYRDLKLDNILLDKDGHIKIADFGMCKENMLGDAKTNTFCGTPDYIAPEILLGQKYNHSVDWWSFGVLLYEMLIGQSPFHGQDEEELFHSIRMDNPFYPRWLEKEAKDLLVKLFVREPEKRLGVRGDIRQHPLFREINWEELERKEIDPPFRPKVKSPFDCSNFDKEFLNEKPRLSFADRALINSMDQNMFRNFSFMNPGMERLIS

[7] = target: T5, Tyrosine-protein kinase Fyn (Homo sapiens, UniProt P06241); test: Inhibition of N-Terminal His6-tagged full length recombinant human FYN expressed in baculovirus expression system at 100 nM
Target sequence in this assay (P06241 2-537 limits assumed): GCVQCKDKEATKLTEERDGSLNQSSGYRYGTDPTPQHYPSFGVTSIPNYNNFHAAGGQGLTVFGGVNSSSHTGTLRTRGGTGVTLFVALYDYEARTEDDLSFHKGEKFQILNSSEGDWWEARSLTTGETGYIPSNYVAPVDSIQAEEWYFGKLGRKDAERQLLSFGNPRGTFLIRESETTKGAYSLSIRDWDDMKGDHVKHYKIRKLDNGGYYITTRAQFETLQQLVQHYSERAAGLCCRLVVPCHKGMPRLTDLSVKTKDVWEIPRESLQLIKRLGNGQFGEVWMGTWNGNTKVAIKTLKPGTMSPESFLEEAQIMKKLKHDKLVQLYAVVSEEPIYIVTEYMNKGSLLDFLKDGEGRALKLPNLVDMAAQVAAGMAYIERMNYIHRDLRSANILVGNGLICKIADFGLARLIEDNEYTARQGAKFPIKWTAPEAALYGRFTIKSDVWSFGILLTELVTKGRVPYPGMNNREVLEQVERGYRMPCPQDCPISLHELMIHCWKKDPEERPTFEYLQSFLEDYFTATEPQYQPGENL

[8] = target: T6, Proto-oncogene tyrosine-protein kinase Src (Homo sapiens, UniProt P12931); test: Inhibition of N-terminal His6-tagged recombinant human Src (1 to 530 residues) expressed in baculovirus infected sf21 cells at 100 nM
T6 sequence (P12931 2-536 limits assumed): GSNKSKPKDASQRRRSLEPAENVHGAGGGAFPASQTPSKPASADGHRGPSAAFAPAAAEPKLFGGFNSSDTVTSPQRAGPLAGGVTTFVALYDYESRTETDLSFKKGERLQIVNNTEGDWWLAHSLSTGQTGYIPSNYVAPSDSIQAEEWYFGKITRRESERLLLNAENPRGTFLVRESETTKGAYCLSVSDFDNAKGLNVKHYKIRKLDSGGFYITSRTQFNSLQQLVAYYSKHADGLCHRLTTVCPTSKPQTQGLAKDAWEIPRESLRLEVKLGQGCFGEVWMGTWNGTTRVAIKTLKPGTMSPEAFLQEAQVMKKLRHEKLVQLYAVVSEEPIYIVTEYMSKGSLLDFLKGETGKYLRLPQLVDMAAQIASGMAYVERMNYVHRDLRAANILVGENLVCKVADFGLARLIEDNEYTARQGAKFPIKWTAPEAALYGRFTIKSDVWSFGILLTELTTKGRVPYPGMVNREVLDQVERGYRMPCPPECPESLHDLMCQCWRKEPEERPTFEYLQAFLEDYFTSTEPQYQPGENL

[9] = target: T7, Tyrosine-protein kinase Yes (Homo sapiens, UniProt P07947); test: Inhibition of N-terminal 6His-tagged full length recombinant human YES expressed in baculovirus expression system
[10] = target: T3, Tyrosine-protein kinase Lyn; test: Inhibition of N-terminal his6-tagged recombinant full-length human LYN expressed in baculovirus infected Sf21 cells
[11] = target: T4, Protein kinase C theta type; test: Inhibition of C-terminal 6His-tagged recombinant full length human PKCtheta expressed in fall armyworm Sf21 cells
Target sequence in this assay (Q04759 whole entry): as the sequence (Q04759 whole entry, looked up) above

[12] = target: T5, Tyrosine-protein kinase Fyn; test: Inhibition of N-Terminal His6-tagged full length recombinant human FYN expressed in baculovirus expression system
[13] = target: T6, Proto-oncogene tyrosine-protein kinase Src; test: Inhibition of N-terminal His6-tagged recombinant human Src (1 to 530 residues) expressed in baculovirus infected sf21 cells
[14] = target: T8, Tyrosine-protein kinase Lck (Homo sapiens, UniProt P06239); test: Inhibition of N-terminal 6His-tagged full length recombinant human LCK expressed in baculovirus expression system
Target sequence in this assay (P06239 whole entry): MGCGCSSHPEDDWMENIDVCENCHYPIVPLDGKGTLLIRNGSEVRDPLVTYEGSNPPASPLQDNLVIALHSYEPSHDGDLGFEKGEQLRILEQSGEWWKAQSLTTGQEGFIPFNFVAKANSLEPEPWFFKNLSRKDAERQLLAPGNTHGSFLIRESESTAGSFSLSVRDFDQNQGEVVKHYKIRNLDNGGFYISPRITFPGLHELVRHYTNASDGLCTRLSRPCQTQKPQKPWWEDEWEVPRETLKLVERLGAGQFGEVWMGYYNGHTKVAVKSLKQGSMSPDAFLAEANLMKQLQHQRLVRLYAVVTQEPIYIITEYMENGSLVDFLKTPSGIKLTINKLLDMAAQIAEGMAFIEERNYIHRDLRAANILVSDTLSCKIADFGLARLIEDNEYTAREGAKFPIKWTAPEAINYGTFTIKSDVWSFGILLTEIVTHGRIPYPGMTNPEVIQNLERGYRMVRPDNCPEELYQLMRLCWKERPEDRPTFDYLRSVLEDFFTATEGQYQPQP

[15] = target: T9, Muscarinic acetylcholine receptor M2 (Homo sapiens) (UniProt P08172); test: Activity at muscarinic acetylcholine receptor M2 (unknown origin) at <1 uM
T9 sequence (whole entry): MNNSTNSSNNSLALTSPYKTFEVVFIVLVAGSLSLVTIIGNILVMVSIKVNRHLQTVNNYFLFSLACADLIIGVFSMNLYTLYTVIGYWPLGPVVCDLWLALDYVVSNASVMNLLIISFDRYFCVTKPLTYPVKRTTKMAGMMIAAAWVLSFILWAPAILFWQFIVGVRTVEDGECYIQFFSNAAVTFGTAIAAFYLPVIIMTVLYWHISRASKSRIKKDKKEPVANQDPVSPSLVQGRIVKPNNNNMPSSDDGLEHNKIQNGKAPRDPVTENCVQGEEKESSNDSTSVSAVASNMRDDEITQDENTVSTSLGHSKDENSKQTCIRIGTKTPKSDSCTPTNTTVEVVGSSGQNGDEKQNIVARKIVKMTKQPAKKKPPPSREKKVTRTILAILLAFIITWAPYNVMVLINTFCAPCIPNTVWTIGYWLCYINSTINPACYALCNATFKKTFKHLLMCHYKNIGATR

[16] = target: T10, Muscarinic acetylcholine receptor M5 (Homo sapiens) (UniProt P08912); test: Activity at muscarinic acetylcholine receptor M5 (unknown origin) at <1 uM
T10 sequence (whole entry): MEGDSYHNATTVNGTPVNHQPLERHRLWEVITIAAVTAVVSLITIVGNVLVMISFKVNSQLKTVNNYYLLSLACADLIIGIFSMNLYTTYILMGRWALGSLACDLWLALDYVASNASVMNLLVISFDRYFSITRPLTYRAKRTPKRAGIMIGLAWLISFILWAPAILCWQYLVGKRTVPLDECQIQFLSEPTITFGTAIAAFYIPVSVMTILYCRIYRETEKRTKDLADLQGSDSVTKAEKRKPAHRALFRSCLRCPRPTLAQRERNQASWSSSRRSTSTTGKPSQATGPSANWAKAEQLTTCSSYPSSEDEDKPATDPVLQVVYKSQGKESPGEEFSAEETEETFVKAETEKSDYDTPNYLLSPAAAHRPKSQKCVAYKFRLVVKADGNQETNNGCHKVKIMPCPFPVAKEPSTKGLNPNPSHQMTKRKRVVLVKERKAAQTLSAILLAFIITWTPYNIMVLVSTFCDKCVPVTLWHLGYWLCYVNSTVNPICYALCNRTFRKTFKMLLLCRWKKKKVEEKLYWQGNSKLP

[17] = target: D(3) dopamine receptor (Homo sapiens) (UniProt P35462); test: Activity at dopamine receptor D3 (unknown origin) at <1 uM
Sequence of D(3) dopamine receptor (Homo sapiens) (P35462 whole entry): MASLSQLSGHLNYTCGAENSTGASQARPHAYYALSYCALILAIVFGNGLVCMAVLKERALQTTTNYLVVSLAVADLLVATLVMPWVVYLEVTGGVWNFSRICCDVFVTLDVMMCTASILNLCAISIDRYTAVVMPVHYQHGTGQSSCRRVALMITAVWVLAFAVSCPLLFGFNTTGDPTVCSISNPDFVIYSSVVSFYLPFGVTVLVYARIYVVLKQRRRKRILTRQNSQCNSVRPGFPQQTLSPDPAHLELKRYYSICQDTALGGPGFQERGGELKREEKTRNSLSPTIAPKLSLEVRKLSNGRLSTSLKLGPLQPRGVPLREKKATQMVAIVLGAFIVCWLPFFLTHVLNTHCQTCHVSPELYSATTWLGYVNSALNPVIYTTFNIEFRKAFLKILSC

[18] = target: 5-hydroxytryptamine receptor 2B (Homo sapiens) (UniProt P41595); test: Activity at 5HT2B receptor (unknown origin) at <1 uM
[19] = target: Sodium-dependent dopamine transporter (Homo sapiens) (UniProt Q01959); test: Activity at dopamine transporter (unknown origin) at <1 uM
Sequence of Sodium-dependent dopamine transporter (Homo sapiens) (Q01959 whole entry): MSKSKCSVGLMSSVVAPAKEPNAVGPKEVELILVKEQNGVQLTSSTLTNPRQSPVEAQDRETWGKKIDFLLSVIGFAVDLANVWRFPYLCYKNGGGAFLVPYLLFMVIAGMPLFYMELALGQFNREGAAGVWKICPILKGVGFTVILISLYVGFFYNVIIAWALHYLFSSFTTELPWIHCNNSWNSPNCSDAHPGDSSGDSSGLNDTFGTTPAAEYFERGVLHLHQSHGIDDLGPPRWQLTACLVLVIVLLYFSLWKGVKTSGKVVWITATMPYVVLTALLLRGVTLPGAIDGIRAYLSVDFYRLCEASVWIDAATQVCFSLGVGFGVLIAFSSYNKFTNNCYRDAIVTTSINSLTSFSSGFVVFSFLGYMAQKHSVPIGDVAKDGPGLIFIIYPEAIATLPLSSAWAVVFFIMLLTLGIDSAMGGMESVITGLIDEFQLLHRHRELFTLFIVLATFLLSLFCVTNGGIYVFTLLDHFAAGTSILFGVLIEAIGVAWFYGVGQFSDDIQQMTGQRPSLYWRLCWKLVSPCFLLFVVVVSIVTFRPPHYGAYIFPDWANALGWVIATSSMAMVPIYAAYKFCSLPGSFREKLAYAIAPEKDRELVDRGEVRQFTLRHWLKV

Homo sapiens = organism: Homo sapiens; test: Activity at CaV-L (unknown origin) at <1 uM
[20] = target: T11, Alpha-1B adrenergic receptor (Homo sapiens) (UniProt P35368); test: Activity at alpha-1B adrenergic receptor (unknown origin) at <1 uM
T11 sequence (whole entry): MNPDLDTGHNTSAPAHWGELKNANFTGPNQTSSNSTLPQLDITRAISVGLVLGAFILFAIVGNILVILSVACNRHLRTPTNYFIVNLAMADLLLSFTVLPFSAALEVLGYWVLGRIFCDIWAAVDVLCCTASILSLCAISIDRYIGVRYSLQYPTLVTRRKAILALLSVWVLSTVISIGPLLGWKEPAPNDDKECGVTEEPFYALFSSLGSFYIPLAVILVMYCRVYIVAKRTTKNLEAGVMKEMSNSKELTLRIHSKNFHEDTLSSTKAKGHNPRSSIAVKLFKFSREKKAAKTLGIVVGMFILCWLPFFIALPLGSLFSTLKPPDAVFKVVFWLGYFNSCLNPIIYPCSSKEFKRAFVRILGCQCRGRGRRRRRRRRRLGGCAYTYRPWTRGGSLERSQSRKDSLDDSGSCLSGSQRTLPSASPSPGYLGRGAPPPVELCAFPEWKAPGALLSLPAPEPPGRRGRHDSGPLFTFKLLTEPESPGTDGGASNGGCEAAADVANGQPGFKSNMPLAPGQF

[21] = target: T12, Alpha-2C adrenergic receptor (Homo sapiens) (UniProt P18825); test: Activity at alpha-2C adrenergic receptor (unknown origin) at <1 uM
T12 sequence (whole entry): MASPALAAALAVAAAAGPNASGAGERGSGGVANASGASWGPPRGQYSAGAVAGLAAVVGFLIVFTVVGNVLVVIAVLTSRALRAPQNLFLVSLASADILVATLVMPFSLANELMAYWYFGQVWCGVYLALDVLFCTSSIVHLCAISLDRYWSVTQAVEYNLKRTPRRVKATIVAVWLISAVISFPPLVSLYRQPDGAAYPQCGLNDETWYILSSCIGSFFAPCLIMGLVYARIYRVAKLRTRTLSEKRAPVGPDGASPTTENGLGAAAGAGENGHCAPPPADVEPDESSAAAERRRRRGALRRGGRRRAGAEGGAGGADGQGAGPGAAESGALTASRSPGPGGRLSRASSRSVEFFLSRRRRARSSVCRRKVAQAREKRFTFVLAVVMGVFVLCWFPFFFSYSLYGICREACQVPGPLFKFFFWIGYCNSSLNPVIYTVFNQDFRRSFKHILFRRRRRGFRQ

[22] = Intrinsic clearance in rat hepatocytes assessed per million cells; type: ADME, cell-based, Hepatocyte; settings: read-out: CLH
[23] = target: T13, Serine/threonine-protein kinase PAK 2 (Homo sapiens, UniProt Q13177)
T13 sequence (Q13177 whole entry): as the sequence (Q13177 whole entry) above

[24] = target: T13, Serine/threonine-protein kinase PAK 2; remark: listed apart in the source
[25] = target: T7, Tyrosine-protein kinase Yes; settings: 100 nM
Target sequence in this assay (P07947 2-543 limits assumed): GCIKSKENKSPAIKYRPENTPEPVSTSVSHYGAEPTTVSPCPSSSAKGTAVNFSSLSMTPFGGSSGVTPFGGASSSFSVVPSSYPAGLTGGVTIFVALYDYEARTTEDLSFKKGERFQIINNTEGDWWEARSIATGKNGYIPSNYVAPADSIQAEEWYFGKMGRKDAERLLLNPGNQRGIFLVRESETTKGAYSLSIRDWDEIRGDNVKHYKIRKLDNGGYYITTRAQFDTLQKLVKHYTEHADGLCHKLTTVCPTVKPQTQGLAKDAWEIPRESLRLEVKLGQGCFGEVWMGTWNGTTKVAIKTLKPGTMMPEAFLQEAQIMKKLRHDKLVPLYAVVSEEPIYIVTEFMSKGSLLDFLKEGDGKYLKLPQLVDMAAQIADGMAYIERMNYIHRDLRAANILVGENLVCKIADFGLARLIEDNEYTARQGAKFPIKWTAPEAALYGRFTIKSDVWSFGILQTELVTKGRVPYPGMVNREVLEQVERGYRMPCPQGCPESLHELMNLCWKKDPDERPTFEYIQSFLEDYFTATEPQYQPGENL

[26] = target: T8, Tyrosine-protein kinase Lck; settings: Sf21, 100 nM
Target sequence in this assay (P06239 2-509 limits assumed): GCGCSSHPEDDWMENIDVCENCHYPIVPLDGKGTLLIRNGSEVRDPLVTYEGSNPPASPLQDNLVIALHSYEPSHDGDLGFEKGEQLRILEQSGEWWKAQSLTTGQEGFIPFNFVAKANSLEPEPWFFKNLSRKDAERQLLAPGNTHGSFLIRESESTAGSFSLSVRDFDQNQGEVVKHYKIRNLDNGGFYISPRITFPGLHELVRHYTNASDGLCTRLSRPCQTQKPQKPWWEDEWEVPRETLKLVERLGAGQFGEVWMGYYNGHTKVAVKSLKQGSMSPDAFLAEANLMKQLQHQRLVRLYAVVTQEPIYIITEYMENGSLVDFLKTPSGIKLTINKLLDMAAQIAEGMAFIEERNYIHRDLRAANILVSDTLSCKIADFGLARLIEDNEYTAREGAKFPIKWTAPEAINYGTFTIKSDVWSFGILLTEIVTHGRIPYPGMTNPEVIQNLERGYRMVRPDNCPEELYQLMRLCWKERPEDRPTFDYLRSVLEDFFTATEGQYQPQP

[27] = Clearance in mouse at 0.5 mg/kg, iv; type: ADME, organism-based; settings: in vivo
[28] = Volume of distribution at steady state in mouse at 0.5 mg/kg, iv or 100 mg/kg, po; type: ADME, organism-based; settings: in vivo, read-out: Vdss
[29] = Half life in mouse at 0.5 mg/kg, iv; type: ADME, organism-based; settings: in vivo
[30] = Cmax in mouse at 100 mg/kg, po; type: ADME, organism-based; parameters: dose 100 mg/kg, route oral; settings: in vivo
[31] = Unbound fraction in mouse plasma at 0.5 mg/kg, iv or 100 mg/kg, po; type: ADME, organism-based
Mus musculus = test: Acute toxicity in mouse at 100 mg/kg, po; type: organism-based; settings: in vivo
Outline: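 Observed for visible signs of toxicity during a mouse pharmacokinetic study after an oral 100 mg/Kg dose. This was not a maximum tolerated dose study.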

Work on `CCS(=O)(=O)c1cc(Nc2ncc(F)c(N(C)c3cc(CO)ccc3C)n2)ccc1N1CCN(C)CC1` yielded a logD [1] of 3.
In the case of `CCS(=O)(=O)c1cc(Nc2ncc(F)c(N(Cc3ccccc3C#N)c3cc(CO)ccc3C)n2)ccc1N1CCN(C)CC1`, the Activity [2] is reported as “Active”, the Activity [3] is reported as “Active” and the logD [1] is reported as 3.7. It also gave an inhibition at 0.1 µM [4] of 98%, an inhibition [5] of 91% and an inhibition [6] of 91%. For the same molecule, the inhibition [7] was 87%, the inhibition [8] was 86% and the IC50 [9] was 4 nM. For the same molecule, the IC50 [10] was 31 nM, the IC50 [11] was 7 nM and the IC50 [12] was 45 nM. The IC50 [13] was 93 nM, the IC50 [14] was 36 nM and the Activity [15] was “Active”. The Activity [16] was “Active”, the Activity [17] was “Active” and the Activity [18] was “Active”. The Activity [19] was “Active”, the Activity (Homo sapiens) was “Active” and the Activity [20] was “Active”. The Activity [21] was “Active”, the hepatocyte CLint [22] was 30 µL/min/1e6 cells and the IC50 [23] was 6 nM. For the same molecule, the Kd [24] was 0.32 nM, the inhibition [25] was 95% and the inhibition [26] was 83%.
Molecule `Cc1ccc(CO)cc1N(C)c1nc(Nc2cc(N3CCOCC3)cc(S(C)(=O)=O)c2)ncc1F` has a logD [1] of 3.3.
Molecule `Cc1cc(C)c(N(C)c2nc(Nc3cc(N4CCOCC4)cc(S(C)(=O)=O)c3)ncc2F)cc1CO` has a logD [1] of 3.8.
`CN(c1cc(CO)ccc1Cl)c1nc(Nc2cc(N3CCOCC3)cc(S(C)(=O)=O)c2)ncc1F` gave a logD [1] of 3.7.
With `COCc1ccc(C)c(N(C)c2nc(Nc3cc(N4CCOCC4)cc(S(C)(=O)=O)c3)ncc2F)c1` the logD [1] was 3.7.
`CCS(=O)(=O)c1cc(Nc2ncc(F)c(N(C)c3cc(CO)c(C)cc3C)n2)cc(N2CCOCC2)c1` showed a logD [1] of 3.8.
For `CCS(=O)(=O)c1cc(Nc2ncc(F)c(N(Cc3ccccc3)c3cc(CO)ccc3C)n2)ccc1N1CCN(C)CC1`, the logD [1] was 2.8.
For `CCS(=O)(=O)c1cc(Nc2ncc(F)c(N(C)c3cc(CO)c(C)cc3C)n2)ccc1N1C[C@@H]2C[C@H]1CN2C`, the logD [1] was 2.5, the hepatocyte CLint [22] was 11 µL/min/1e6 cells and the clearance [27] was 22 mL/min/kg. It also gave a Vd [28] of 1.4 L/kg, a half-life [29] of 60 min and a Cmax [30] of 7.7 µM. For the same molecule, the fraction unbound [31] was 0.029 and the Activity (Mus musculus) was “Non-Toxic”.
